According to ChEMBL document CHEMBL4038284, “Synthesis of novel quinoline-based 4,5-dihydro-1H-pyrazoles as potential anticancer, antifungal, antibacterial and antiprotozoal agents” (Eur J Med Chem, 2017):
Values after ≈ are worked out from the molar mass of the structure shown.

Key:
Trypanosoma cruzi = experiment: Antitrypanosomal activity against Trypanosoma cruzi Tulahuen intracellular amastigote harboring LacZ infected in human U937 cells after 72 hrs by CPRG/Nonidet reagent based spectrophotometric method; type: functional, cell-based; conditions: U-937, 72 h
Summary of the method: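 U-937 cells at 2.5 × 10^5 cells/mL in RPMI-1640 with 10% serum and 0.1 µg/mL PMA were infected with β-galactosidase-transfected Tulahuen epimastigotes at 5 parasites per cell. Infected cells were exposed to 50, 12.5, 3.125 and 0.78 µg/mL for 72 h. CPRG (100 uM) and 0.1% Nonidet P-40 were added for 3 h, read at 570 nm. EC50 by Probit. Triplicate, at least two experiments; benznidazole as reference.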

Candida albicans [1] = experiment: Growth inhibition of Candida albicans ATCC 10231 at 250 ug/ml incubated for 48 hrs under dark condition by broth microdilution method relative to control; type: functional; conditions: ATCC 10231, 48 h, read-out: GI
Summary of the method: (§1)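 CLSI M27-A3 broth microdilution in RPMI-1640, DMSO ≤1%. Inoculum 1-5 × 10^3 CFU/mL. Incubated 48 h at 30 °C, dark. % inhibition = 100 − (OD405 test − sterility control)/(OD405 growth control − sterility control), with growth and sterility control wells. Triplicate.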

Candida albicans [2] = experiment: Antifungal activity against Candida albicans ATCC 10231 incubated for 48 hrs under dark condition by broth microdilution method; type: functional; conditions: ATCC 10231, 48 h
Summary of the method: (§2)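 CLSI M27-A3 broth microdilution in RPMI-1640, DMSO ≤1%, compounds at 250-0.98 µg/mL final. Inoculum 1-5 × 10^3 CFU/mL. Incubated 48 h at 30 °C in a moist dark chamber, read at OD405. MIC80 and MIC50 taken from % inhibition dose-response curves (mean ± SEM, triplicate). Amphotericin B was the positive control.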

Candida albicans [3] = experiment: Growth inhibition of Candida albicans ATCC 10231 at 7.8 ug/ml incubated for 48 hrs under dark condition by broth microdilution method relative to control; type: functional; conditions: ATCC 10231, 48 h, read-out: GI; summary of the method: as §1
Klebsiella pneumoniae [4] = experiment: Antibacterial activity against carbapenemase positive Klebsiella pneumoniae BAA 1705 after 24 hrs by resazurin dye based microdilution assay; type: functional; conditions: BAA 1705, 24 h
Summary of the method: (§3)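 MIC taken as the lowest concentration giving visible inhibition and/or by resazurin (1 mg/mL). Gentamicin was the control. Run in duplicate, repeated at least three times.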

Neisseria gonorrhoeae = experiment: Antibacterial activity against beta lactamase positive Neisseria gonorrhoeae ATCC 31426 by oxidase test; type: functional
Summary of the method: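 Agar dilution MIC on GC agar with 1% isovitalex containing increasing compound concentrations. Plates inoculated with about 1×10^4 CFU (5 µL). MIC is the lowest concentration that inhibited growth, with growth confirmed by oxidase test. Run in duplicate, repeated at least three times.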

Klebsiella pneumoniae [5] = experiment: Antibacterial activity against ESBL positive Klebsiella pneumoniae ATCC 700603 after 24 hrs by resazurin dye based microdilution assay; type: functional; conditions: Klebsiella pneumoniae, 700603, 24 h; summary of the method: as §3
Cryptococcus neoformans [6] = experiment: Growth inhibition of Cryptococcus neoformans ATCC 32264 at 125 ug/ml incubated for 48 hrs under dark condition by broth microdilution method relative to control; type: functional; conditions: ATCC 32264, 48 h, read-out: GI; summary of the method: as §1
Candida albicans [7] = experiment: Growth inhibition of Candida albicans ATCC 10231 at 62.5 ug/ml incubated for 48 hrs under dark condition by broth microdilution method relative to control; type: functional; conditions: ATCC 10231, 48 h, read-out: GI; summary of the method: as §1
Candida albicans [8] = experiment: Growth inhibition of Candida albicans ATCC 10231 at 3.4 ug/ml incubated for 48 hrs under dark condition by broth microdilution method relative to control; type: functional; conditions: ATCC 10231, 48 h, read-out: GI
Staphylococcus aureus [9] = experiment: Antibacterial activity against vancomycin-intermediate Staphylococcus aureus after 24 hrs by resazurin dye based microdilution assay; type: functional; summary of the method: as §3
Cryptococcus neoformans [10] = experiment: Growth inhibition of Cryptococcus neoformans ATCC 32264 at 250 ug/ml incubated for 48 hrs under dark condition by broth microdilution method relative to control; type: functional; conditions: ATCC 32264, 48 h, read-out: GI; summary of the method: as §1
Cryptococcus neoformans [11] = experiment: Growth inhibition of Cryptococcus neoformans ATCC 32264 at 15.62 ug/ml incubated for 48 hrs under dark condition by broth microdilution method relative to control; type: functional; conditions: ATCC 32264, 48 h, read-out: GI; summary of the method: as §1
Cryptococcus neoformans [12] = experiment: Growth inhibition of Cryptococcus neoformans ATCC 32264 at 62.5 ug/ml incubated for 48 hrs under dark condition by broth microdilution method relative to control; type: functional; conditions: ATCC 32264, 48 h, read-out: GI; summary of the method: as §1
Cryptococcus neoformans [13] = experiment: Growth inhibition of Cryptococcus neoformans ATCC 32264 at 7.8 ug/ml incubated for 48 hrs under dark condition by broth microdilution method relative to control; type: functional; conditions: ATCC 32264, 48 h, read-out: GI; summary of the method: as §1
Cryptococcus neoformans [14] = experiment: Growth inhibition of Cryptococcus neoformans ATCC 32264 at 3.4 ug/ml incubated for 48 hrs under dark condition by broth microdilution method relative to control; type: functional; conditions: ATCC 32264, 48 h, read-out: GI
U-937 = experiment: Cytotoxicity against human U937 cells after 72 hrs by MTT assay; type: cell-based; conditions: u-937, 72 h
Summary of the method: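 Exponentially growing U-937 at 1 × 10^5 cells/mL in RPMI-1640 with 10% FBS were exposed to 200, 50, 12.5 and 3.125 µg/mL for 72 h at 37 °C, 5% CO2. MTT for 3 h, stopped with isopropanol/SDS, formazan read at 570 nm, blank-corrected. LC50 by Probit from % viability against untreated cells. Triplicate, at least two independent experiments.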

Cryptococcus neoformans [15] = experiment: Antifungal activity against Cryptococcus neoformans ATCC 32264 incubated for 48 hrs under dark condition by broth microdilution method; type: functional; conditions: ATCC 32264, 48 h; summary of the method: as §2
Candida albicans [16] = experiment: Growth inhibition of Candida albicans ATCC 10231 at 125 ug/ml incubated for 48 hrs under dark condition by broth microdilution method relative to control; type: functional; conditions: ATCC 10231, 48 h, read-out: GI; summary of the method: as §1
Staphylococcus aureus [17] = experiment: Antibacterial activity against methicillin-sensitive Staphylococcus aureus ATCC 25923 after 24 hrs by resazurin dye based microdilution assay; type: functional; conditions: ATCC 25923, 24 h; summary of the method: as §3
Candida albicans [18] = experiment: Growth inhibition of Candida albicans ATCC 10231 at 31.25 ug/ml incubated for 48 hrs under dark condition by broth microdilution method relative to control; type: functional; conditions: ATCC 10231, 48 h, read-out: GI; summary of the method: as §1
Pseudomonas aeruginosa = experiment: Antibacterial activity against Pseudomonas aeruginosa ATCC 27853 after 24 hrs by resazurin dye based microdilution assay; type: functional; conditions: ATCC 27853, 24 h; summary of the method: as §3
Escherichia coli = experiment: Antibacterial activity against Escherichia coli ATCC 25922 after 24 hrs by resazurin dye based microdilution assay; type: functional; conditions: ATCC 25922, 24 h; summary of the method: as §3
Cryptococcus neoformans [19] = experiment: Growth inhibition of Cryptococcus neoformans ATCC 32264 at 31.25 ug/ml incubated for 48 hrs under dark condition by broth microdilution method relative to control; type: functional; conditions: ATCC 32264, 48 h, read-out: GI; summary of the method: as §1
Staphylococcus aureus [20] = experiment: Antibacterial activity against methicillin-resistant Staphylococcus aureus ATCC 43300 after 24 hrs by resazurin dye based microdilution assay; type: functional; conditions: ATCC 43300, 24 h
Summary of the method: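 Broth microdilution in Mueller Hinton broth, inoculum 5 × 10^5 – 8 × 10^5. Compound stocks diluted in MHB with 5% DMSO and 0.1% Tween 80. Incubation 24 h at 35-37 °C. MIC is the lowest concentration with visible growth inhibition and/or by resazurin (1 mg/mL) read-out. Gentamicin as control. Run in duplicate, replicated at least three times.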

Candida albicans [21] = experiment: Growth inhibition of Candida albicans ATCC 10231 at 15.62 ug/ml incubated for 48 hrs under dark condition by broth microdilution method relative to control; type: functional; conditions: ATCC 10231, 48 h, read-out: GI; summary of the method: as §1
Plasmodium falciparum = experiment: Antiplasmodial activity against chloroquine-sensitive Plasmodium falciparum 3D7 assessed as reduction in parasitic LDH activity after 48 hrs by Malstat reagent based […] method; type: functional; conditions: 3D7, 48 h
Summary of the method: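 Unsynchronized P. falciparum 3D7 at 0.5% parasitemia and 1% hematocrit in RPMI with 3% Albumax II. Exposed to 100, 25, 6.25 and 1.56 µg/mL for 48 h at 37 °C under 90% N2/5% CO2/5% O2. After three freeze-thaw cycles, LDH measured with Malstat and NBT/PES, 1 h in the dark, read at 650 nm. IC50 by Probit; triplicate, ≥2 experiments.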

Leishmania panamensis = experiment: Antileshmanial activity against EpiR/GFP fused Leishmania panamensis MHOM/CO/87/UA140 intracellular amastigotes infected in human […] cells after 72 hrs by flow cytometric method; type: functional, cell-based; conditions: MHOM/CO/87/UA140, 72 h
Summary of the method: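 PMA-treated U-937 cells (3 × 10^5 cells/mL) infected with stationary-phase GFP L. panamensis promastigotes (15:1), 3 h at 34 °C, then washed. After 24 h, compounds added at 50, 12.5, 3.125 and 0.78 µg/mL for 72 h at 37 °C. EC50 by Probit; triplicate, two experiments.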

COc1cc(C2=NN(C(C)=O)C(c3cccc(Nc4ccnc5cc(Cl)ccc45)c3)C2)cc(OC)c1OC (stereo not given)
EC50 (Trypanosoma cruzi): 4.08 µg/mL (≈ 7.68 µM) | inhibition of growth at 250 µg/mL (Candida albicans [1]): 53.8% | MIC50 (Candida albicans [2]): 250 µg/mL (≈ 471 µM) | MIC80 (Candida albicans [2]): ≥ 250 µg/mL | inhibition of growth at 7.8 µg/mL (Candida albicans [3]): 1.46% | MIC (Klebsiella pneumoniae [4]): > 1000 µg/mL | MIC (Neisseria gonorrhoeae): 31.2 µg/mL (≈ 58.8 µM) | MIC (Klebsiella pneumoniae [5]): > 1000 µg/mL | inhibition of growth at 125 µg/mL (Cryptococcus neoformans [6]): 23.1% | inhibition of growth at 62.5 µg/mL (Candida albicans [7]): 12.8% | inhibition of growth at 3.4 µg/mL (Candida albicans [8]): 0% | MIC (Staphylococcus aureus [9]): > 1000 µg/mL | inhibition of growth at 250 µg/mL (Cryptococcus neoformans [10]): 53.1% | inhibition of growth at 15.62 µg/mL (Cryptococcus neoformans [11]): 9.86% | inhibition of growth at 62.5 µg/mL (Cryptococcus neoformans [12]): 13.3% | inhibition of growth at 7.8 µg/mL (Cryptococcus neoformans [13]): 5.61% | inhibition of growth at 3.4 µg/mL (Cryptococcus neoformans [14]): 4.02% | LC50 (U-937): 5.1 µg/mL (≈ 9.6 µM) | MIC50 (Cryptococcus neoformans [15]): 250 µg/mL (≈ 471 µM) | MIC80 (Cryptococcus neoformans [15]): ≥ 250 µg/mL | inhibition of growth at 125 µg/mL (Candida albicans [16]): 37.3% | MIC (Staphylococcus aureus [17]): > 1000 µg/mL | inhibition of growth at 31.25 µg/mL (Candida albicans [18]): 8.42% | MIC (Pseudomonas aeruginosa): > 1000 µg/mL | MIC (Escherichia coli): > 1000 µg/mL | inhibition of growth at 31.25 µg/mL (Cryptococcus neoformans [19]): 10.2% | MIC (Staphylococcus aureus [20]): > 1000 µg/mL | inhibition of growth at 15.62 µg/mL (Candida albicans [21]): 6.96% | EC50 (Plasmodium falciparum): 22.9 µg/mL (≈ 43.2 µM) | EC50 (Leishmania panamensis): 1.96 µg/mL (≈ 3.69 µM)
